Measurements taken from the RNAGym collection of RNA variant scans (doi:10.1126/science.aae0568).
Fewer inactive variants are shown than the library holds.

B1: tRNA (parent)
chain: GUUCCGUUGGCGUAAUGGUAACGCGUCUCCCUCCUAAGGAGAAGACUGCGGGUUCGAGUCCCGUACGGAACG

Variants of: B1
Assay: yeast fitness relative to wild type (ratio to wild type); higher = fitter; tRNA-Arg(CCU), competitive growth, 37 C, YPD
Summary of the method: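 The tRNA-Arg(CCU) gene variants were made by chemical synthesis with a 3% per-site mutation rate at 69 sites and inserted at the native genomic locus of Saccharomyces cerevisiae. After pooling, the strains were competed in YPD at 37°C for 24 hours in six parallel replicates. Gene amplicons from the start population and each end population were read by 100-nucleotide paired-end sequencing, and Darwinian fitness relative to wild type was taken from genotype frequency changes. Genotypes needed ≥ 100 starting reads, and estimates < 0.5 were set to 0.5.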

**Q.** Which yeast fitness does the source give for GUUCCGUUGGCGUAAUGGUACCGCGUCUCCCUCCUCAGGAGAAGACAGCGGGUUCGAGUCCGGUACGGAACG [A21C A36C U47A C62G] here?
**A.** The yeast fitness was ≤ 0.5.

**Q.** With GUUCCGUUGGCGUAAUGGUACGGCGUCUCCCUCCUAACGAGAAGACUGCGGGUUCGAGUCCCGUACGGAACG [A21C C22G G38C] as the variant, how does the yeast fitness read?
**A.** Its yeast fitness is 0.52.

**Q.** Which yeast fitness does the source give for GUUCCGUUGGCGUAAUGGUACCGCGUCUCCCUCCUAUGGAGUAGAGGGCGGGUUCGAGUCCCGUACGGAACG [A21C A37U A42U C46G U47G] here?
**A.** Its yeast fitness is 0.534.

**Q.** With GUUCCGUUGGCGUAAUGGUACCGCGUCUCCCUCCUGAGGAGAAGACUGCGGGUUCGAGUCCCGUACCGAACG [A21C A36G G67C] as the variant, how does the yeast fitness read?
**A.** Its yeast fitness is ≤ 0.5.

**Q.** For GUUCCGUUGGCGUAAUGGUACCGCGUCUCCCUCCUACGGAGAAGACUGCGGGUUCGAGUCCCGUACGGUACG [A21C A37C A69U], which yeast fitness is on record?
**A.** The yeast fitness was ≤ 0.5.

**Q.** Which yeast fitness does the source give for GUUCCGUUGGCGUAAUGGUACCGCGUCUCCCUCCUACGGAGAAGACUGCGGGUUAGAAUCCCGUACGGAACG [A21C A37C C55A G58A] here?
**A.** Its yeast fitness is 0.515.

**Q.** With GUUCCGUUGGCGUAAUGGUACCGAGUCUCCCUCCUAAGGAGAAGACUGCGGGUUCGAGUCCCGUCCGGAACG [A21C C24A A65C] as the variant, how does the yeast fitness read?
**A.** Its yeast fitness is ≤ 0.5.

**Q.** With GUUCCGUUGGCGUAAUGGUACCGCGUCUCCCUCCUAAGGAGAAGCCUGUGGGUUGCAGUCCCGUACGGAACG [A21C A45C C49U C55G G56C] as the variant, how does the yeast fitness read?
**A.** The yeast fitness was ≤ 0.5.

**Q.** With GUUCCGUUGGCGUAAUGGUUACGCGUCUCCCUCCUAAGGAGAAGACUGCGGGUCCGAGUCCCUUACGGAACG [A20U U54C G63U] as the variant, how does the yeast fitness read?
**A.** Its yeast fitness is ≤ 0.5.

**Q.** For GUUCCGUUGGCGUAAUGGUACUGCGUCUCCUUUCUAAGGAGAAGACUGCGGGUUCGAGUCCCGUACGGAACG [A21C C22U C31U C33U], which yeast fitness is on record?
**A.** Its yeast fitness is ≤ 0.5.

**Q.** With GUUCCGUUGGCGUAAUGGUACCGUGUCUCCCACCUAAGGAAAAGACUGCGGGUUCGAGUCCGGUACGGAACG [A21C C24U U32A G41A C62G] as the variant, how does the yeast fitness read?
**A.** Its yeast fitness is ≤ 0.5.

**Q.** With GUUCCGUUGGCGUAAUGGUACCGCGUCUCCCUCCUAAGGAGUACACUGCGGGCUCGAGUCCCGUACGGAACG [A21C A42U G44C U53C] as the variant, how does the yeast fitness read?
**A.** Its yeast fitness is ≤ 0.5.

**Q.** For GUUCCGUUGGCGUAAUGGUACUGCGUCUCCUUUCUAAGGAGAAGACUCCGGGUUCGAGUCCCGUACGGAACG [A21C C22U C31U C33U G48C], which yeast fitness is on record?
**A.** The yeast fitness was ≤ 0.5.

**Q.** Which yeast fitness does the source give for GUUCCGUUGGCGUAAUGGUACCGCGUUUCCCUCCUAAGGAGAAGACUGCGGGUUCGAGUCGCGUACGGAACG [A21C C27U C61G] here?
**A.** The yeast fitness was 0.534.

**Q.** With GUUCCGUUGGCGUAAUGGUACCGCGUCUGCCUCCUAAGGAGAAGACUGCGAGUUCGAGUCCCGUACGGAACG [A21C C29G G51A] as the variant, how does the yeast fitness read?
**A.** Its yeast fitness is 0.529.

**Q.** Which yeast fitness does the source give for GUUCCGUUGGCGUAAUGGUACCGCGUCUCCCUCCUAAGGAGAGGACUGCGGGUUCGACUCCCGUACGGAACG [A21C A43G G58C] here?
**A.** The yeast fitness was ≤ 0.5.

**Q.** With GUUCCGUUGGCGUAAUGGUACCGCGUCUCCCUCCUAAGGAGAGGACUGCGGGUUCGAAUCCCGUACGGAACG [A21C A43G G58A] as the variant, how does the yeast fitness read?
**A.** The yeast fitness was 0.892.

**Q.** For GUUCCGUUGGCGUAAUGGUACCGUGUCUCCCUCCUACGAAGAAGACUGGGGGUUCGAGUCCCGUACGGCACG [A21C C24U A37C G39A C49G A69C], which yeast fitness is on record?
**A.** Its yeast fitness is ≤ 0.5.

**Q.** Which yeast fitness does the source give for GUUCCGUUGGCGUAAUGGUACCGCGUAACCCUCCUAAGGAGAAGGCUGCGGGUUCGAGUCCCGUACGGCACG [A21C C27A U28A A45G A69C] here?
**A.** The yeast fitness was ≤ 0.5.

**Q.** For GUUCCGUUGGCGUAAUGGUACCGCGUCUCCCUCCUAAGGAGAAGCCUGCGGGUUCGAGUCCGGUCCGGAACG [A21C A45C C62G A65C], which yeast fitness is on record?
**A.** Its yeast fitness is 0.574.

**Q.** With GUUCCGUUGGCGUAAUGGUACCGAGUCUCCCUCCUAAGAAGAAGACUGCGGGUUCGAGUCCCGUACGGAACG [A21C C24A G39A] as the variant, how does the yeast fitness read?
**A.** The yeast fitness was ≤ 0.5.

**Q.** For GUUCCGUUGGCGUAAUGGUACCGGGUCUCCCUCCUAAGGAGAAGACUGCGGGUUCGAGUCCCGUACGCAACG [A21C C24G G68C], which yeast fitness is on record?
**A.** Its yeast fitness is ≤ 0.5.

**Q.** For GUUCCGUUGGCGUAAUGGUACCGCGUCUUCCUCCUAAGGAGAGGACUGCGGGUUCGAGUCCCGUAUGGAACG [A21C C29U A43G C66U], which yeast fitness is on record?
**A.** The yeast fitness was ≤ 0.5.

**Q.** Which yeast fitness does the source give for GUUCCGUUGGCGUAAUGGUACCGGGUCUCCCACCUAAGGAGCAGACUGCGGGUUCGAGUCCCGUUCGGAACG [A21C C24G U32A A42C A65U] here?
**A.** Its yeast fitness is 0.543.

**Q.** Which yeast fitness does the source give for GUUCCGUUGGCGUAAUGGUACCGCGUGAUCCUCUUAAGGAGAAGACUGCGGGUUCGAGUCCCGUACGGAACG [A21C C27G U28A C29U C34U] here?
**A.** Its yeast fitness is 0.525.

**Q.** Which yeast fitness does the source give for GUUCCGUUGGCGUAAUGGUACCGCGUCUCCCUCCUAAGGAGAAGGCUGCGGGUUCGAGUCCCCUAUGGAACG [A21C A45G G63C C66U] here?
**A.** The yeast fitness was ≤ 0.5.

**Q.** For GUUCCGUUGGCGUAAUGGUACCGCGUCUUCCUCCUAAGGAGAAGACUGCGGGUUCGUGUUCUGUAUGGAACG [A21C C29U A57U C60U C62U C66U], which yeast fitness is on record?
**A.** Its yeast fitness is 0.564.

**Q.** Which yeast fitness does the source give for GUUCCGUUGGCGUAAUGGUACCGCGUUUCCCUCCUAAGGAGAAGCCUGUGGGUUCGAGUCCCGUACGGAACG [A21C C27U A45C C49U] here?
**A.** Its yeast fitness is ≤ 0.5.

**Q.** For GUUCCGUUGGCGUAAUGGUACCGCGUUUCCCUCCUAAGGAGAAGACUGCGGGUUCGACUCCGGUACGGAACG [A21C C27U G58C C62G], which yeast fitness is on record?
**A.** The yeast fitness was ≤ 0.5.

**Q.** With GUUCCGUUGGCGUAAUGGUACCGAGUCUCCCUCCUAAGGAGAAGACUGUGGGUUCGAGUCCCGUACGGAACG [A21C C24A C49U] as the variant, how does the yeast fitness read?
**A.** Its yeast fitness is ≤ 0.5.

**Q.** For GUUCCGUUGGCGUAAUGGUACUGCGUCUCCCUCCUAACGCGAAGACUGCGGGUUCGAGUCCCGUACGGAACG [A21C C22U G38C A40C], which yeast fitness is on record?
**A.** The yeast fitness was ≤ 0.5.

**Q.** Which yeast fitness does the source give for GUUCCGUUGGCGUAAUGGUACCGCGUCUCCCUCCUAAGGAGGAGACUGCGGGUUCGAGUCCCGUACGGCGCG [A21C A42G A69C A70G] here?
**A.** Its yeast fitness is 0.543.

**Q.** Which yeast fitness does the source give for GUUCCGUUGGCGUAAUGGUUACGCGUCUCCCUCCUAAGGAGAAGACUGCGGGUACGAGUCCCGUACGGAACG [A20U U54A] here?
**A.** Its yeast fitness is 0.699.

**Q.** Which yeast fitness does the source give for GUUCCGUUGGCGUAAUGGUACCGCGUCUCCCUCCUAAGGAGUAGACUGCGGAUUCGAGUACCGUACGGGACG [A21C A42U G52A C60A A69G] here?
**A.** The yeast fitness was ≤ 0.5.

**Q.** For GUUCCGUUGGCGUAAUGGUACCGGGUCUCCCUCCUAUGGAGAAGACUGCGGGUUUGAGUCCCGUACGGAACG [A21C C24G A37U C55U], which yeast fitness is on record?
**A.** The yeast fitness was ≤ 0.5.

**Q.** Which yeast fitness does the source give for GUUCCGUUGGCGUAAUGGUACCGCGUCUCCCUCCUAAGGAGAGGACUGCGGGUUCGAGUGCCGUGCGGAACG [A21C A43G C60G A65G] here?
**A.** Its yeast fitness is ≤ 0.5.

**Q.** Which yeast fitness does the source give for GUUCCGUUGGCGUAAUGGUACGGCGUCUCCCACCUAAGGAGAAGACUGCGGGUUCCAGUCCCGUACGGAACG [A21C C22G U32A G56C] here?
**A.** The yeast fitness was ≤ 0.5.
